For 18 compounds, inhibition and IC50 results are on record in ChEMBL document CHEMBL1155918, “Oxadiazole-carbonylaminothioureas as SIRT1 and SIRT2 inhibitors” (J Med Chem, 2008).

Molecules are shown by their SMILES.

Assay [1] addresses T1, NAD-dependent protein deacetylase sirtuin-1 (Homo sapiens) (UniProt Q96EB6).
T1 sequence (whole entry): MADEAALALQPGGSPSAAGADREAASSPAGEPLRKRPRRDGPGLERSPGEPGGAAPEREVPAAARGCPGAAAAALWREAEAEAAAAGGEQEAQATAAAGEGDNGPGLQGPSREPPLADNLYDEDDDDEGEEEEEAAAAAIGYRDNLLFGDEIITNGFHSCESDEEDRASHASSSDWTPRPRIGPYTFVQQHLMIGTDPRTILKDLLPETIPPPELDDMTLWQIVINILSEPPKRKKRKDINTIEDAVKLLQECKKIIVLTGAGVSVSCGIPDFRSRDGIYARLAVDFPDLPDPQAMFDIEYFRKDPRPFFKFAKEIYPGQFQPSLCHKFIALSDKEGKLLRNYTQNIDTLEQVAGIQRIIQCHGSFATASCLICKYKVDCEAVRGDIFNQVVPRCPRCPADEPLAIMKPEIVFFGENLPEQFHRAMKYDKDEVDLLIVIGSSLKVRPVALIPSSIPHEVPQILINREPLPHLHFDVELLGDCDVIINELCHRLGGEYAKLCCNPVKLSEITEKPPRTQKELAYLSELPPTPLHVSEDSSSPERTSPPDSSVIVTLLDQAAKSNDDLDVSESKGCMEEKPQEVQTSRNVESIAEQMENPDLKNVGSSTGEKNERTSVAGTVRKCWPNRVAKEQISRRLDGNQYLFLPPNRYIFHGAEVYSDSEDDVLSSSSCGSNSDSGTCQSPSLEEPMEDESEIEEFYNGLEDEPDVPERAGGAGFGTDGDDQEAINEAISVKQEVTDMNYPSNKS
As to the kind of experiment: Inhibition of human SIRT1 at 200 uM. In a few lines: (§1)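 Single-concentration screen at 200 µM compound in the NAD⁺-based assay, with radiolabeled nicotinamide release read by thin layer chromatography. Result is % inhibition ± standard deviation (n = 2-3).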

In assay [2] the target is T2, NAD-dependent protein deacetylase sirtuin-2 (Homo sapiens) (UniProt Q8IXJ6).
T2 sequence (whole entry): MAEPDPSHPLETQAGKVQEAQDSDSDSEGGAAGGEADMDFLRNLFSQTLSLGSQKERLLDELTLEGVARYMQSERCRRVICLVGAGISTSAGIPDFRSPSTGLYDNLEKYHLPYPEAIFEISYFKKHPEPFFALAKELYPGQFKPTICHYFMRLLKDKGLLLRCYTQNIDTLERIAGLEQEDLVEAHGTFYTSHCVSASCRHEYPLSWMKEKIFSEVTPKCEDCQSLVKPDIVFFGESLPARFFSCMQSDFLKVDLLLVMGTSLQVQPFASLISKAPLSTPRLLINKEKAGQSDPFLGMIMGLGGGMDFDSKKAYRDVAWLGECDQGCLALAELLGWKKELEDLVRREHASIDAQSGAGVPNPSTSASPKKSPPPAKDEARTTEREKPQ
As to the kind of experiment: Inhibition of human SIRT2 at 200 uM. A digest of the protocol:
as §1

The target of assay [3] is T3, NAD-dependent protein deacetylase sirtuin-2 (Homo sapiens, UniProt Q8IXJ6).
T3 sequence (Q8IXJ6 whole entry): T2 sequence (whole entry)
As to the kind of experiment: Inhibition of human SIRT2 assessed as nicotinamide releasing by microplate filtration assay.

Assay [4] has as its target T4, NAD-dependent protein deacetylase sirtuin-1 (Homo sapiens, UniProt Q96EB6).
T4 sequence (Q96EB6 whole entry): T1 sequence (whole entry)
As to the kind of experiment: Inhibition of human SIRT1 assessed as nicotinamide releasing by microplate filtration assay.

On to `O=C(CCCc1nc(-c2ccccc2)no1)Nc1ccccc1`, for which the inhibition in assay [1] amounted to 0%; in assay [2] it was 5%.

On to `O=C(NNC(=O)c1nc(-c2cccc3ccccc23)no1)Nc1cccc(C(F)(F)F)c1`, for which the IC50 in assay [3] was 257 µM. Besides, the inhibition turned out to be 12% in assay [1] and 51% in assay [2].

On to `O=C(NNC(=S)Nc1ccc(C(F)(F)F)cc1)c1nc(-c2ccccc2)no1`, for which the inhibition in assay [1] was determined as 29%; in assay [2], 8%.

Consider `CC(C)(C)c1ccc(-c2noc(C(=O)NNC(=S)Nc3ccc(C(F)(F)F)cc3)n2)cc1`, for which the IC50 in assay [3] was found to be 109 µM; in assay [4] it was 325 µM. Moreover, the results for the inhibition in assay [1] and in assay [2] were 70% and 89%, respectively.

For `CC(C)(C)c1ccc(-c2noc(CCCC(=O)Nc3cccc(C(F)(F)F)c3)n2)cc1`, the inhibition came out at 17% in assay [1] and 0% in assay [2].

For the compound `CC(C)(C)c1ccc(-c2noc(C(=O)NNC(=O)Nc3ccccc3)n2)cc1`, the results for the inhibition in assay [1] and in assay [2] were 14% and 38%, respectively.

Consider `CC(C)(C)c1ccc(-c2noc(C(=O)NNC(=S)Nc3ccccc3)n2)cc1`, for which the inhibition in assay [1] was -2%; in assay [2] it was 29%.

For the compound `CC(C)(C)c1ccc(-c2noc(C(=O)NNC(=O)Nc3cccc([N+](=O)[O-])c3)n2)cc1`, the inhibition in assay [1] was found to be 18%; in assay [2], 39%.

As to `CC(C)(C)c1ccc(-c2noc(C(=O)NNC(=S)Nc3cccc(C(F)(F)F)c3)n2)cc1`, the IC50 was found to be 57 µM in assay [3] and 192 µM in assay [4]. Further, the inhibition worked out at 59% in assay [1] and 87% in assay [2].

With `O=C(NNC(=S)Nc1ccc(F)cc1)c1nc(-c2ccccc2)no1`, in assay [2], the inhibition was determined as 22%.

As to `CC(C)(C)OC(=O)Nc1cccc(-c2noc(C(=O)NNC(=S)Nc3ccc(C(F)(F)F)cc3)n2)c1`, the IC50 in assay [3] was 129 µM; in assay [4], 168 µM. Besides, the inhibition in assay [1] was found to be 69%; in assay [2], 71%.

In the case of `O=C(NNC(=S)Nc1cccc(C(F)(F)F)c1)c1nc(-c2cccc3ccccc23)no1`, the IC50 was determined as 113 µM in assay [3] and 13 µM in assay [4]. Further, the inhibition in assay [1] is 57%; in assay [2], 56%.

On to `CCCCNC(=O)NNC(=O)c1nc(-c2ccc(C(C)(C)C)cc2)no1`, for which the inhibition came to 22% in assay [1] and 7% in assay [2].

With `O=C(NNC(=S)Nc1ccc(C(F)(F)F)cc1)c1nc(-c2cccc3ccccc23)no1`, the values for the IC50 in assay [3] and in assay [4] were 74 µM and 318 µM, respectively. The figures for the inhibition in assay [1] and in assay [2] were 54% and 71%, respectively.

Take `O=C(NNC(=S)Nc1ccc(F)cc1)c1nc(-c2cccc3ccccc23)no1`: the results for the inhibition in assay [1] and in assay [2] were 10% and 35%, respectively.

As for `O=C(CNC(=O)c1nc(-c2ccccc2)no1)Nc1ccccc1`, the results for the inhibition in assay [1] and in assay [2] were 28% and 17%, respectively.

As for `O=C(NNC(=S)Nc1ccc(C(F)(F)F)cc1)c1nc(-c2cccnc2)no1`, the results for the inhibition in assay [1] and in assay [2] were 4% and -4%, respectively.

Regarding `CC(C)(C)c1ccc(-c2noc(C(=O)NCC(=O)Nc3cccc(C(F)(F)F)c3)n2)cc1`, the inhibition in assay [1] stood at 20%; in assay [2] it was 18%.
